MIC and CC50 data for seven compounds are collected here from ChEMBL document CHEMBL4118103, “Synthesis and Bioactivity Investigation of the Individual Components of Cyclic Lipopeptide Antibiotics” (J Med Chem, 2018).

The subject of one series is Pseudomonas aeruginosa. Kind of series: Antibacterial activity against Pseudomonas aeruginosa ATCC 27853 after 18 hrs by agar dilution method. The series is classed as functional. The settings on record: ATCC 27853, 18 h. The method in brief:
(§1)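 Serial two-fold agar dilution per CLSI; bacteria cultured in Mueller-Hinton broth, inoculum about 10^4 cfu/spot; final concentrations 0.03-128 µg/mL; plates incubated 35 °C for 18 h. MIC = lowest concentration preventing visible growth; representative of at least two independent experiments, a third run when the two disagreed.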
Background: Agar dilution tests growth on a series of plates holding different concentrations.

A further series relates to Acinetobacter baumannii. The series is described as follows: Antibacterial activity against Acinetobacter baumannii ATCC 19606 after 18 hrs by agar dilution method. The series is classed as functional. To be noted: ATCC 19606 = CIP 70.34 = JCM 6841, 18 h. The method in brief:
as §1

Series [1] relates to Escherichia coli. The series is described as follows: Antibacterial activity against extended-spectrum beta-lactamase producing Escherichia coli isolate 14-11 after 18 hrs by agar dilution method. The series is classed as functional. To be noted: isolate 14-11, 18 h. The method in brief: as §1
Series [2] in a line: Cytotoxicity against African green monkey Vero cells after 72 hrs by MTT assay. The series is classed as cell-based. To be noted: chlorocebus sabaeus, Vero cells. The method in brief:
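Vero cells seeded at 2x10^3 cells/well, incubated 24 h at 37 °C, 5% CO2, then exposed to compound 72 h; MTT added for 2 h, medium removed, formazan dissolved in DMSO, absorbance read at 570 nm. Viability relative to untreated cells (100%); CC50 as mean ± SD of three independent experiments, each in triplicate.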
A general note: Tetrazolium dyes change colour on reduction, which living cells bring about.

For series [3], the system named is Escherichia coli. The series is described as follows: Antibacterial activity against Escherichia coli ATCC 25922 after 18 hrs by agar dilution method. The series is classed as functional. To be noted: ATCC 25922, 18 h. The method in brief:
as §1

The subject of series [4] is Klebsiella pneumoniae. The series is described as follows: Antibacterial activity against NDM-1 producing Klebsiella pneumoniae ATCC BAA-2146 after 18 hrs by agar dilution method. The series is classed as functional. The settings on record: ATCC BAA-2146, 18 h. The method in brief:
as §1

Series [5] relates to Klebsiella pneumoniae. Kind of series: Antibacterial activity against extended-spectrum beta-lactamase producing Klebsiella pneumoniae 700603 after 18 hrs by agar dilution method. The series is classed as functional. The settings on record: Klebsiella pneumoniae, 700603, 18 h. The method in brief: as §1

The structures appear in SMILES notation. Converted amounts (≈) assume the structure as drawn. Bridge positions count the residues as written; N and C are the ends. Square brackets hold non-standard residues; d marks the D form. Peptide text beside a SMILES is read from it. * marks the point of attachment. Nonanoyl = CCCCCCCCC(=O)*; X1 = CC[C@H](C)CCCCC(=O)*; Heptanoyl = CCCCCCC(=O)*; Octanoyl = CCCCCCCC(=O)*; Dab = NCC[C@H](N)C(=O)O

Take `CC[C@H](C)CCCCC(=O)N[C@@H](CCN)C(=O)N[C@H](C(=O)N[C@H](CO)C(=O)N[C@H]1CCNC(=O)[C@H]([C@@H](C)O)NC(=O)[C@H](CCN)NC(=O)[C@H](CCN)NC(=O)[C@H]([C@@H](C)O)NC(=O)[C@@H](Cc2ccccc2)NC(=O)[C@H](CCN)NC1=O)[C@@H](C)O`: the MIC in the series with Pseudomonas aeruginosa turned out to be 4 µg/mL (≈ 3.39 µM); with Acinetobacter baumannii it was 0.12 µg/mL (≈ 0.102 µM); with Escherichia coli [1], 0.5 µg/mL (≈ 0.424 µM); against Escherichia coli [3], 0.25 µg/mL (≈ 0.212 µM); with Klebsiella pneumoniae [4] it was 0.5 µg/mL (≈ 0.424 µM); against Klebsiella pneumoniae [5], 1 µg/mL (≈ 0.849 µM). In series [2], this compound showed a CC50 at 72 h of 160 µg/mL (≈ 136 µM).
As for `CCCCCCCC(=O)N[C@@H](CCN)C(=O)N[C@H](C(=O)N[C@@H](CCN)C(=O)N[C@H]1CCNC(=O)[C@H]([C@@H](C)O)NC(=O)[C@H](CCN)NC(=O)[C@H](CCN)NC(=O)[C@H](CC(C)C)NC(=O)[C@@H](CC(C)C)NC(=O)[C@H](CCN)NC1=O)[C@@H](C)O` (Octanoyl-[Dab]T[Dab][Dab][Dab][dL]L[Dab][Dab]T; lactam 4-C), the MIC against Pseudomonas aeruginosa stood at 1 µg/mL (≈ 0.865 µM); against Acinetobacter baumannii, 0.5 µg/mL (≈ 0.433 µM); in the series on Escherichia coli [1] it was 0.5 µg/mL (≈ 0.433 µM); with Escherichia coli [3], 0.5 µg/mL (≈ 0.433 µM); with Klebsiella pneumoniae [4], 0.5 µg/mL (≈ 0.433 µM); against Klebsiella pneumoniae [5] it was 1 µg/mL (≈ 0.865 µM). The CC50 at 72 h in series [2] is 150 µg/mL (≈ 130 µM).
Consider `CCCCCCCC(=O)N[C@@H](CCN)C(=O)N[C@H](C(=O)N[C@@H](CCN)C(=O)N[C@H]1CCNC(=O)[C@H]([C@@H](C)O)NC(=O)[C@H](CCN)NC(=O)[C@H](CCN)NC(=O)[C@H](CC(C)C)NC(=O)[C@@H](Cc2ccccc2)NC(=O)[C@H](CCN)NC1=O)[C@@H](C)O` (Octanoyl-[Dab]T[Dab][Dab][Dab][dF]L[Dab][Dab]T; lactam 4-C), for which the MIC was found to be 1 µg/mL (≈ 0.841 µM) against Pseudomonas aeruginosa; 0.5 µg/mL (≈ 0.42 µM) with Acinetobacter baumannii; 1 µg/mL (≈ 0.841 µM) in the series with Escherichia coli [1]; 0.5 µg/mL (≈ 0.42 µM) in the series with Escherichia coli [3]; 1 µg/mL (≈ 0.841 µM) against Klebsiella pneumoniae [4]; 1 µg/mL (≈ 0.841 µM) against Klebsiella pneumoniae [5]. The compound further registered a CC50 at 72 h in series [2] of 86 µg/mL (≈ 72.3 µM).
Regarding `CCCCCCCCC(=O)N[C@@H](CCN)C(=O)N[C@H](C(=O)N[C@@H](CCN)C(=O)N[C@H]1CCNC(=O)[C@H]([C@@H](C)O)NC(=O)[C@H](CCN)NC(=O)[C@H](CCN)NC(=O)[C@H](CC(C)C)NC(=O)[C@@H](Cc2ccccc2)NC(=O)[C@H](CCN)NC1=O)[C@@H](C)O` [POLYMYXIN B5] (Nonanoyl-[Dab]T[Dab][Dab][Dab][dF]L[Dab][Dab]T; lactam 4-C), the MIC against Pseudomonas aeruginosa was 4 µg/mL (≈ 3.32 µM); in the series on Acinetobacter baumannii, 2 µg/mL (≈ 1.66 µM); with Escherichia coli [1] it was 2 µg/mL (≈ 1.66 µM); against Escherichia coli [3], 2 µg/mL (≈ 1.66 µM); in the series on Klebsiella pneumoniae [4] it was 4 µg/mL (≈ 3.32 µM); in the series with Klebsiella pneumoniae [5] it was 2 µg/mL (≈ 1.66 µM). This compound showed a CC50 at 72 h in series [2] of 33 µg/mL (≈ 27.4 µM).
As for `CC[C@H](C)CCCCC(=O)N[C@@H](CCN)C(=O)N[C@H](C(=O)N[C@@H](CCN)C(=O)N[C@H]1CCNC(=O)[C@H]([C@@H](C)O)NC(=O)[C@H](CCN)NC(=O)[C@H](CCN)NC(=O)[C@H](CC(C)C)NC(=O)[C@@H](Cc2ccccc2)NC(=O)[C@H](CCN)NC1=O)[C@@H](C)O` (X1-[Dab]T[Dab][Dab][Dab][dF]L[Dab][Dab]T; lactam 4-C), the MIC against Pseudomonas aeruginosa came out at 2 µg/mL (≈ 1.66 µM); with Acinetobacter baumannii, 0.25 µg/mL (≈ 0.208 µM); in the series with Escherichia coli [1] it was 0.5 µg/mL (≈ 0.415 µM); with Escherichia coli [3], 1 µg/mL (≈ 0.831 µM); against Klebsiella pneumoniae [4], 0.25 µg/mL (≈ 0.208 µM); against Klebsiella pneumoniae [5] it was 2 µg/mL (≈ 1.66 µM). In series [2], this compound came in with a CC50 at 72 h of 71 µg/mL (≈ 59 µM).
`CCCCCCC(=O)N[C@@H](CCN)C(=O)N[C@H](C(=O)N[C@@H](CCN)C(=O)N[C@H]1CCNC(=O)[C@H]([C@@H](C)O)NC(=O)[C@H](CCN)NC(=O)[C@H](CCN)NC(=O)[C@H](CC(C)C)NC(=O)[C@@H](CC(C)C)NC(=O)[C@H](CCN)NC1=O)[C@@H](C)O` (Heptanoyl-[Dab]T[Dab][Dab][Dab][dL]L[Dab][Dab]T; lactam 4-C): the MIC against Pseudomonas aeruginosa stood at 1 µg/mL (≈ 0.876 µM); against Acinetobacter baumannii, 2 µg/mL (≈ 1.75 µM); in the series on Escherichia coli [1] it was 0.5 µg/mL (≈ 0.438 µM); with Escherichia coli [3], 1 µg/mL (≈ 0.876 µM); in the series with Klebsiella pneumoniae [4], 0.5 µg/mL (≈ 0.438 µM); with Klebsiella pneumoniae [5], 0.5 µg/mL (≈ 0.438 µM). The compound further registered a CC50 at 72 h in series [2] of 216 µg/mL (≈ 189 µM).
Turning to `CC[C@H](C)CCCCC(=O)N[C@@H](CCN)C(=O)N[C@H](C(=O)N[C@H](CO)C(=O)N[C@H]1CCNC(=O)[C@H]([C@@H](C)O)NC(=O)[C@H](CCN)NC(=O)[C@H](CCN)NC(=O)[C@H]([C@@H](C)O)NC(=O)[C@@H](CC(C)C)NC(=O)[C@H](CCN)NC1=O)[C@@H](C)O` (X1-[Dab]T[dS][Dab][Dab][dL]T[Dab][Dab]T; lactam 4-C), the MIC in the series on Pseudomonas aeruginosa was found to be 2 µg/mL (≈ 1.75 µM); in the series on Acinetobacter baumannii, 0.06 µg/mL (≈ 0.0524 µM); with Escherichia coli [1], 0.25 µg/mL (≈ 0.218 µM); against Escherichia coli [3], 0.12 µg/mL (≈ 0.105 µM); in the series with Klebsiella pneumoniae [4] it was 0.5 µg/mL (≈ 0.437 µM); in the series on Klebsiella pneumoniae [5], 1 µg/mL (≈ 0.874 µM). In series [2], this compound gave a CC50 at 72 h of 189 µg/mL (≈ 165 µM).

The term MIC denotes the least concentration at which growth counts as inhibited. Usually CC50 stands for the concentration that lowers cell viability or growth by half.
